Assay [1] addresses T1, CXCR4 (Homo sapiens, UniProt P61073). The assay is described as follows: Flow cytometry of CXCR4 cell surface expression on Jurkat cells. Type of assay: cell-based. For orientation: A flow cytometer gives signals particle by particle.
The next assay concerns Gαi. The assay is described as follows: GTP loading of Gαi. Type of assay: cell-based, human. The conditions noted are these: Jurkat cells.
A further assay concerns ERK1/2. The assay is described as follows: ERK1/2 phosphorylation assay. Format: cell-based, human. The conditions noted are these: Jurkat cells, 30 nM CXCL12, time points up to 30 min.
Assay [2] deals with T1, CXCR4. Briefly: cAMP concentration by ELISA in Jurkat cells. Type of assay: cell-based. The conditions noted are these: 100 μM forskolin, 30 nM CXCL12. In short, it runs like this: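 Jurkat cells (5×10^6), serum-starved 6 hours in RPMI 1640 with penicillin-streptomycin and L-glutamine. Steps: 100 μM forskolin or vehicle 30 min; then vehicle or antagonists 30 min; then 30 nM CXCL12 30 min. cAMP measured in lysates by direct ELISA; relative change calculated. Means ± SD of three independent experiments, six replicates per condition.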

Assay [3] concerns the target T1, CXCR4. The assay is described as follows: CXCR4 phosphorylation assay. Format: cell-based. The conditions noted are these: Jurkat cells, 1 μM AMD3100 or 10 μM X4-2-6 for 30 min, then 30 nM CXCL12 for 30 min.
In assay [4] the target is T1, CXCR4. Briefly: Flow cytometry of CXCL12-stimulated CXCR4 endocytosis in Jurkat cells. Type of assay: cell-based. The conditions noted are these: 30 nM CXCL12, antagonist 30 min before. In short, it runs like this:
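Jurkat cells (1×10^5), serum-starved 6 hours, got vehicle or antagonist 30 min before 30 nM CXCL12. At set times, washed three times in ice-cold PBS/1% BSA, stained 20 min with PE-anti-CXCR4 (4G10 or 12G5) or isotype controls, and fixed in 4% paraformaldehyde. Surface CXCR4 read by flow cytometry against CXCL12 alone. Means ± SD; three experiments in triplicate.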

In assay [5] the target is T1, CXCR4. The conditions noted are these: Jurkat cells, 72 hours, fig. S1.
The subject of assay [6] is CXCR4. The assay is described as follows: PRESTO-Tango assay of BA2 recruitment to CXCR4. Format: cell-based. The conditions noted are these: HTLA cells, increasing CXCL12 with 1 μM AMD3100 or 10 μM X4-2-6, 1 hour, 37°C. In short, it runs like this: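 HTLA cells were lipofected with Tango plasmids. After one day they were plated on poly-L-lysine-coated wells and allowed to attach 4 h before treatment with CXCL12 plus vehicle or test compound. Read-out was luminescence after adding a 1:5 mix of Bright-Glo with HBSS/20 mM Hepes and incubating at room temperature.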

Assay [7] deals with T1, CXCR4. Briefly: Transwell chemotaxis of Jurkat cells toward CXCL12. Type of assay: cell-based. The conditions noted are these: Jurkat cells treated 1 hour with 80 μM dynasore, 30 nM CXCL12.

Where a name gives a salt, the structure may show the parent alone.

T1 sequence (P61073 whole entry): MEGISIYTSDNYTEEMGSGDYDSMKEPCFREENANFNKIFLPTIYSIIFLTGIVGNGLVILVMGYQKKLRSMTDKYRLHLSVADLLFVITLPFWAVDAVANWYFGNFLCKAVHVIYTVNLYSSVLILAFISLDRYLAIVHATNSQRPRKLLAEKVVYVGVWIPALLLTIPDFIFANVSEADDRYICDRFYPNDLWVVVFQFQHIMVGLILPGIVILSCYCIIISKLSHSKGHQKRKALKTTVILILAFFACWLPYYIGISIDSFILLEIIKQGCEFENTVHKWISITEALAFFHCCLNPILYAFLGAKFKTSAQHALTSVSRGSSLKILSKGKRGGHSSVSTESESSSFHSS

Consider `c1cc(CN2CCCNCCNCCCNCC2)ccc1CN1CCCNCCNCCCNCC1` [AMD3100, AMD3100 octahydrochloride hydrate], for which the “CXCR4 cell surface expression after prolonged exposure” value at CXCR4 [1] (72 hours, compared to vehicle-treated cells) is reported as “increased cell surface CXCR4 expression”. For the same compound, the “amount of Gαi-GTP in CXCL12-treated cells” value in the assay with Gαi is “reduced the amount of Gαi-GTP”. For the same compound, in the assay on ERK1/2, the “pERK1/2 (Thr202/Tyr204) generation after CXCL12” value is “inhibited both early and late peaks in pERK1/2 generation”. For the same compound, on CXCR4 [2], the “cAMP amounts in forskolin and CXCL12 treated cells” value is recorded as “returned cAMP amounts to those observed in cells treated with forskolin alone”. For the same compound, at CXCR4 [3], the “phosphorylation of Ser324/325 or Ser339 in the C terminus of CXCR4” value was “inhibited this posttranslational modification”. Besides, the “CXCL12-mediated CXCR4 internalization (endocytosis)” value on CXCR4 [4] is “inhibited CXCL12-mediated receptor internalization”. On CXCR4 [5], the “total CXCR4 protein amount” value was “increased the total CXCR4 protein amount”. Besides, in the assay with CXCR4 [6], the “increase of CXCL12 EC50 for BA2 recruitment” value was “more than 3500 fold”. Besides, on CXCR4 [7], the “potency of AMD3100 to inhibit chemotaxis after dynasore treatment” value was “reduced potency”.

On to `Nn1cnc2scc(-c3ccc(Cc4ccccc4)cc3)c2c1=O` [barbadin], for which, in the assay with ERK1/2, the “pERK1/2 (Thr202/Tyr204) generation after CXCL12” value is “increased the early and late peaks in pERK1/2 abundance”.

Regarding `O=C(N/N=C/c1ccc(O)c(O)c1)c1cc2ccccc2cc1O` [dynasore], the “CXCR4 cell surface expression after dynasore” value on CXCR4 [1] (80 μM dynasore for 1 hour, antibody clone 4G10) is given as “increased CXCR4 cell surface expression”.

These data come from PMC6422681 (Science signaling, 2018).
